According to ChEMBL document CHEMBL1155362, “Synthesis, characterization and derivatization of some novel types of mono- and bis-imidazolidineiminothiones and imidazolidineiminodithiones with antitumor, antiviral, antibacterial and antifungal activities--part I” (Eur J Med Chem, 2009):
Calls of active or inactive are those of the source. The calls are words filed in the database; no cut-off is given here.

How the values were obtained:
[1] = tested on: Human alphaherpesvirus 1; experiment: Antiviral activity against HSV1 infected african green monkey Vero cells at 10^-2 dilution of 5 mg/ml by plaque formation assay; format: functional
In short: (§1)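 Compound dilutions prepared from a 5 mg/mL DMSO stock, using the maximum non-toxic dilution for Vero cells over 3 days; 0.1 mL virus (10³) mixed with 0.1 mL compound for 1 h at room temperature; mixture inoculated onto washed Vero monolayers in 12-well plates and adsorbed at 37 °C; 2× MEM/agarose overlay applied; read-out % reduction in plaque count versus untreated virus control.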

[2] = tested on: Aspergillus niger; experiment: Antifungal activity against Aspergillus niger IMI 31726 at 1 mg/ml by agar disk diffusion assay; format: functional; settings: read-out: DIZ
[3] = tested on: Salmonella typhi; experiment: Antibacterial activity against Salmonella typhi NCIMB 9331 at 1 mg/ml by agar disk diffusion assay; format: functional, Salmonella enterica subsp. enterica serovar Typhi; settings: Salmonella enterica, read-out: DIZ
[4] = tested on: Coxsackievirus B4; experiment: Antiviral activity against Coxsackievirus B4 infected african green monkey Vero cells at 10^-2 dilution of 5 mg/ml by plaque formation assay; format: functional; in short: as §1
[5] = tested on: Staphylococcus aureus; experiment: Antibacterial activity against Staphylococcus aureus NCTC 7447 at 1 mg/ml by agar disk diffusion assay; format: functional; settings: read-out: DIZ
[6] = tested on: Escherichia coli; experiment: Antibacterial activity against Escherichia coli NCTC 10416 at 1 mg/ml by agar disk diffusion assay; format: functional; settings: read-out: DIZ
[7] = tested on: Candida albicans; experiment: Antifungal activity against Candida albicans IMRU 3669 at 1 mg/ml by agar disk diffusion assay; format: functional; settings: read-out: DIZ
In short: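 Fungi maintained on Czapek's Dox agar; agar well diffusion with 1 cm wells and […] of each concentration (1, 2.5, 5 mg/mL) in DMF; inhibition zone diameter measured.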

[8] = tested on: Bacillus subtilis; experiment: Antibacterial activity against Bacillus subtilis NCTC 1040 at 1 mg/ml by agar disk diffusion assay; format: functional; settings: read-out: DIZ
[9] = tested on: Hepatovirus A; experiment: Antiviral activity against HAV infected african green monkey Vero cells at 10^-2 dilution of 5 mg/ml by plaque formation assay; format: functional; in short: as §1

For `O=C1C(=S)N(c2ccc(Br)cc2)C(=O)N1c1ccc2c(c1)Cc1ccccc1-2`, the Activity [1] was 40%, the zone of inhibition at 1000 µg/mL [2] was 13 mm and the zone of inhibition at 1000 µg/mL [3] was 12 mm. The Activity [4] was “inactive”, the zone of inhibition at 1000 µg/mL [5] was 13 mm and the zone of inhibition at 1000 µg/mL [6] was 11 mm. The zone of inhibition at 1000 µg/mL [7] was 13 mm, the zone of inhibition at 1000 µg/mL [8] was 14 mm and the Activity [9] was “inactive”.
